These results are taken from ChEMBL document CHEMBL4043277, “Enantioselective inhibitory abilities of enantiomers of notoamides against RANKL-induced formation of multinuclear osteoclasts” (Bioorg Med Chem Lett, 2017).

Structures are written as SMILES. Calls of active or inactive are those of the source. No cut-off for these calls is given here.

Experiment [1] deals with RAW264. Put plainly: Inhibition of RANKL-induced formation of multinuclear osteoclasts in mouse RAW264 cells at 10 ug/ml after 4 days by p-NPP substrate based absorbance method. In kind it is functional, cell-based. The procedure, abridged:
(§1)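 RAW264 cells in MEMα/10% FBS were plated for one day, then treated with compound plus soluble RANKL (250 ng/mL) for four days. After a PBS wash, cells were lysed on ice for 10 min in TRAP buffer (tartrate/acetate, pH 5.7). Extract was incubated with 2.5 mM p-nitrophenyl phosphate at 37°C for 4 h and stopped with NaOH. A405 was read in quadruplicate.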

Experiment [2] is described as follows: Inhibition of RANKL-induced formation of multinuclear osteoclasts in mouse RAW264 cells after 4 days by p-NPP substrate based absorbance method. In kind it is functional, cell-based. Particulars: RAW264.7, 96 h. The procedure, abridged: as §1
Experiment [3] in a line: Inhibition of RANKL-induced Ocstamp mRNA expression in mouse RAW264 cells at 5 uM after 5 days by RT-PCR method relative to control. Conditions: RAW264.7, 120 h. In kind it is functional. The procedure, abridged:
(§2)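 RAW264 cells grown in MEMα with 10% heat-inactivated FBS and penicillin/streptomycin at 37°C, 5% CO2. Cells were co-treated with RANKL (50 ng/mL) and compound for five days. Total RNA was analysed by real-time RT-PCR with SYBR Green: 95 °C 10 min, then cycles of 95 °C 10 s, annealing 5 s, 72 °C 14 s. Expression was calculated from duplicate experiments.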

Experiment [4] in a line: Inhibition of RANKL-induced Atp6v0d2 mRNA expression in mouse RAW264 cells at 5 uM after 5 days by RT-PCR method relative to control. The experiment is classed as functional. Conditions: RAW264.7, 120 h. The procedure, abridged:
as §2

Experiment [5] can be described thus: Inhibition of RANKL-induced Dcstamp mRNA expression in mouse RAW264 cells at 5 uM after 5 days by RT-PCR method relative to control. The experiment is classed as functional. Conditions: RAW264.7, 120 h. The procedure, abridged:
as §2

The nature of experiment [6]: Inhibition of RANKL-induced Acp5 mRNA expression in mouse RAW264 cells at 5 uM after 5 days by RT-PCR method relative to control. The experiment is classed as functional. Conditions: RAW264.7, 120 h. The method, boiled down: as §2
The nature of experiment [7]: Inhibition of RANKL-induced Ctsk mRNA expression in mouse RAW264 cells at 5 uM after 5 days by RT-PCR method relative to control. In kind it is functional. Particulars: RAW264.7, 120 h. The method, boiled down: as §2
Experiment [8] in a line: Inhibition of RANKL-induced Nfatc1 mRNA expression in mouse RAW264 cells at 5 uM after 5 days by RT-PCR method relative to control. In kind it is functional. Particulars: RAW264.7, 120 h. The method, boiled down: as §2
Experiment [9] has as its system RAW264. Put plainly: Inhibition of RANKL-induced formation of multinuclear osteoclasts in mouse RAW264 cells at 5 uM after 4 days by TRAP staining based assay. In kind it is functional, cell-based. The method, boiled down: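 RAW264 cells were treated with compound plus soluble RANKL (250 ng/mL) for four days, then fixed in 4% paraformaldehyde for 10 min at room temperature. They were stained 1 h at room temperature with naphthol AS-MX phosphate/fast red violet LB in tartrate/acetate, pH 5.2. TRAP-positive cells with three or more nuclei were scored as multinuclear osteoclasts.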

Consider `CC(C)=CCc1c(O)ccc2c3c([nH]c12)C(C)(C)[C@H]1CC24CCCN2C(=O)C1(C3)NC4=O` (mixture of isomers), for which the “osteoclast formation inhibition (active/not active)” value with RAW264 [1] is “Active”.

Consider `CC(C)=CCc1c(O)ccc2c3c([nH]c12)C(C)(C)[C@H]1C[C@]24CCCN2C(=O)[C@@]1(C3)NC4=O`, for which the IC50 (as a rule, the concentration needed to halve the response being measured) in experiment [2] was 4.4 µM.

As to `CC1(C)C=Cc2c(ccc3c2N(O)C(=O)[C@@]32C[C@@]34NC(=O)[C@]5(CCCN5C3=O)C[C@H]4C2(C)C)O1`, the “osteoclast formation inhibition (active/not active)” value in the experiment on RAW264 [1] is “Active”.

Regarding `CC1(C)C=Cc2c(ccc3c2NC(=O)[C@]32C[C@]34NC(=O)[C@@]5(CCCN5C3=O)C[C@@H]4C2(C)C)O1`, the “osteoclast formation inhibition (active/not active)” value in the experiment on RAW264 [1] was “Active”.

With `CC1(C)C=Cc2c(ccc3c4c([nH]c23)C(C)(C)[C@H]2C[C@@]35CCCN3C(=O)[C@]2(C4)NC5=O)O1`, in the experiment on RAW264 [1], the “osteoclast formation inhibition (active/not active)” value was “Active”.

Turning to `CC1(C)C=Cc2c(ccc3c2N(O)C(=O)[C@]32C[C@]34NC(=O)[C@@]5(CCCN5C3=O)C[C@@H]4C2(C)C)O1`, in the experiment with RAW264 [1], the “osteoclast formation inhibition (active/not active)” value was “Active”.

As for `C=CC(C)(C)[C@]1(C[C@@H]2NC(=O)[C@@H]3CCCN3C2=O)C(=O)Nc2c1ccc1c2C=CC(C)(C)O1`, the “osteoclast formation inhibition (active/not active)” value in the experiment on RAW264 [1] was “inactive”.

As to `CC1(C)C=Cc2c(ccc3c2NC(=O)[C@@]32C[C@@]34NC(=O)[C@]5(CCCN5C3=O)C[C@H]4C2(C)C)O1`, in the experiment with RAW264 [1], the “osteoclast formation inhibition (active/not active)” value was “Active”.

For `CC(C)=CCc1c(O)ccc2c3c([nH]c12)C(C)(C)[C@@H]1C[C@@]24CCCN2C(=O)[C@]1(C3)NC4=O`, the IC50 in [2] was determined as 1.7 µM. Further, the inhibition at 5 µM in experiment [3], in [4], in experiment [5], in experiment [6], in [7] and in [8] was 20 to 50% each time. The inhibition (as a rule, the relative decrease from the control value, in per cent) with RAW264 [9] is “inactive”.

`C=CC(C)(C)[C@@]12Nc3c(ccc4c3C=CC(C)(C)O4)[C@]1(O)C[C@H]1C(=O)N3CCC[C@H]3C(=O)N12`: the “osteoclast formation inhibition (active/not active)” value in the experiment on RAW264 [1] was “inactive”.

Take `CC1(C)C=Cc2c(ccc3c4c([nH]c23)C(C)(C)[C@@H]2C[C@]35CCCN3C(=O)[C@@]2(C4)NC5=O)O1`: in the experiment on RAW264 [1], the “osteoclast formation inhibition (active/not active)” value was “Active”.
